# Assays:
# [1] = Ratio of drug level in brain to plasma in wild type FVB mouse after 8 hrs; assay type: ADME, cell-free; conditions: read-out: BPR
# Summary of the method: (§1)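 Single 15 mg/kg intravenous dose given to Pgp knockout and wild-type mice. Brain and plasma levels followed over 8 h, and brain/plasma ratios calculated at each time point.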
# [2] = Ratio of drug level in brain to plasma in P-gp transporter knockout FVB mouse after 8 hrs; assay type: ADME, cell-free; conditions: read-out: BPR; summary of the method: as §1
# [3] = target: Voltage-gated inwardly rectifying potassium channel KCNH2 (Homo sapiens, UniProt Q12809); experiment: Inhibition of human ERG
# Voltage-gated inwardly rectifying potassium channel KCNH2, sequence (Q12809 whole entry): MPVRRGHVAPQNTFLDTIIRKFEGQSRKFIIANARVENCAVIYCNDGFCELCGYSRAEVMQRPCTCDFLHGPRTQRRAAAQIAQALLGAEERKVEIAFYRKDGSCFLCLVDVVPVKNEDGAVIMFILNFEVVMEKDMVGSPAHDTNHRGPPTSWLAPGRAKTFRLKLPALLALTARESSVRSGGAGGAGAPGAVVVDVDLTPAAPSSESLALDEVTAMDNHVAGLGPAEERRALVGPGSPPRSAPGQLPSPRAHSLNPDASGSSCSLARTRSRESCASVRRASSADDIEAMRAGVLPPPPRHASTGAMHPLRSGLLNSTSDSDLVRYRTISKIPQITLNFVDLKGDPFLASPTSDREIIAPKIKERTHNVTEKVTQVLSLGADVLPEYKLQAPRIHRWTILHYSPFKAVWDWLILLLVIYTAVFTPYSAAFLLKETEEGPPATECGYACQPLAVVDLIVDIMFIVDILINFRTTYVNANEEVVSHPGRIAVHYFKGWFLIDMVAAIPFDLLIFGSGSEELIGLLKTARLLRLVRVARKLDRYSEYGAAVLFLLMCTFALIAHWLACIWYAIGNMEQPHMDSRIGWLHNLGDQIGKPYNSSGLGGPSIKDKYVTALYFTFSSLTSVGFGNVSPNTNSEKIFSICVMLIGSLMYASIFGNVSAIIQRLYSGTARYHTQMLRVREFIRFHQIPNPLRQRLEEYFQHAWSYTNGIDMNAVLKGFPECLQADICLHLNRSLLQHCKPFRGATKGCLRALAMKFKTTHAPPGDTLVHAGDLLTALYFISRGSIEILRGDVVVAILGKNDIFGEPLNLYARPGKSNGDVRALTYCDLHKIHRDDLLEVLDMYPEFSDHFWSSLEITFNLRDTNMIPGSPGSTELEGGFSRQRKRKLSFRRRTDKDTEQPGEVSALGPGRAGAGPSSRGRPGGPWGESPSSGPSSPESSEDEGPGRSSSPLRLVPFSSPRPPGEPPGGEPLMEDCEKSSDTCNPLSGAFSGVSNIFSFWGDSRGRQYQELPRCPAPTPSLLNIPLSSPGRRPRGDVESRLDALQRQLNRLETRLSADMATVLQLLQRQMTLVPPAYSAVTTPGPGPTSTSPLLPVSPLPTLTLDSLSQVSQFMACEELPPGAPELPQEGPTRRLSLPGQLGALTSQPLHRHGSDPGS
# [4] = Permeability from apical to basolateral side in MDCK cells expressing human MDR1 assessed as compound recovery; assay type: ADME, cell-based, Canis lupus familiaris; conditions: dog, read-out: permeability
# Summary of the method: (§2)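 Bidirectional MDR1-MDCK permeability run with 2 h incubation; percent recovery of compound determined for the A-to-B and B-to-A directions.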
# [5] = Permeability from basolateral to apical side in MDCK cells expressing human MDR1 assessed as compound recovery; assay type: ADME, cell-based, Canis lupus familiaris; conditions: dog, read-out: permeability; summary of the method: as §2
# [6] = target: Melanin-concentrating hormone receptor 1 (Rattus norvegicus, UniProt P97639); experiment: Displacement of [125I]-S36057 from rat MCH1 receptor
# Melanin-concentrating hormone receptor 1, sequence (P97639 whole entry): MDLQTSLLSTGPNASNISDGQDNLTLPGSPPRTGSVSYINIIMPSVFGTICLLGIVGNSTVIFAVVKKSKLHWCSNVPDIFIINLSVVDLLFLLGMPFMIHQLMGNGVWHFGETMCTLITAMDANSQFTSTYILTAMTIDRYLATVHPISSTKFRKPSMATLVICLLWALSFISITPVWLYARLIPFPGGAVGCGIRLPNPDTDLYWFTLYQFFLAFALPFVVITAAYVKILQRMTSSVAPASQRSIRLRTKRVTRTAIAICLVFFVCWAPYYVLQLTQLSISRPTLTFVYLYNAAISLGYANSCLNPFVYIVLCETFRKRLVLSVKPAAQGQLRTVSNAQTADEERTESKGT
# [7] = Drug uptake in rat brain at 10 mg/kg, po after 4 hrs; assay type: ADME, organism-based; parameters: dose 10 mg/kg, route oral; conditions: read-out: Drug uptake
# Summary of the method: (§3)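 Rats dosed orally at 10 mg/kg. Brain (ng/g) and plasma (ng/mL) levels taken at 4 h, giving the brain-to-plasma exposure comparison.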
# [8] = Plasma concentration in rat at 10 mg/kg, po after 4 hrs; assay type: ADME, organism-based; parameters: dose 10 mg/kg, route oral; summary of the method: as §3
# [9] = Apparent permeability from apical to basolateral side in MDCK cells expressing human MDR1 after 2 hrs; assay type: ADME, cell-based, Canis lupus familiaris; conditions: dog
# Summary of the method: (§4)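 MDR1-MDCK monolayers; apparent permeability measured in both directions (A-to-B and B-to-A) after 2 h incubation. Efflux ratio calculated as Papp(B-to-A)/Papp(A-to-B).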
# [10] = Apparent permeability from basolateral to apical side in MDCK cells expressing human MDR1 after 2 hrs; assay type: ADME, cell-based, Canis lupus familiaris; conditions: dog; summary of the method: as §4
# [11] = Efflux ratio of permeability from basolateral to apical over apical to basolateral side of MDCK cells expressing human MDR1 after 2 hrs; assay type: ADME, cell-based, Canis lupus familiaris; conditions: dog; summary of the method: as §4
# [12] = Apparent permeability of the compound at pH 7.4 by PAMPA method; assay type: ADME
# [13] = Apparent permeability of the compound at pH 3 to 7.4 by PAMPA method; assay type: ADME
# [14] = Plasma concentration in wild type FVB mouse at 15 mg/kg, iv after 1 hr; assay type: ADME, organism-based; parameters: dose 15 mg/kg, route intravenous; summary of the method: as §1
# [15] = Plasma concentration in P-gp transporter knockout FVB mouse at 15 mg/kg, iv after 1 hr; assay type: ADME, organism-based; parameters: dose 15 mg/kg, route intravenous; summary of the method: as §1
# [16] = Plasma concentration in wild type FVB mouse at 15 mg/kg, iv after 3 hrs; assay type: ADME, organism-based; parameters: dose 15 mg/kg, route intravenous; summary of the method: as §1
# [17] = Plasma concentration in P-gp transporter knockout FVB mouse at 15 mg/kg, iv after 3 hrs; assay type: ADME, organism-based; parameters: dose 15 mg/kg, route intravenous; summary of the method: as §1
# [18] = Plasma concentration in wild type FVB mouse at 15 mg/kg, iv after 6 hrs; assay type: ADME, organism-based; parameters: dose 15 mg/kg, route intravenous; summary of the method: as §1
# [19] = Plasma concentration in P-gp transporter knockout FVB mouse at 15 mg/kg, iv after 6 hrs; assay type: ADME, organism-based; parameters: dose 15 mg/kg, route intravenous; summary of the method: as §1
# [20] = Plasma concentration in wild type FVB mouse at 15 mg/kg, iv after 8 hrs; assay type: ADME, organism-based; parameters: dose 15 mg/kg, route intravenous; summary of the method: as §1
# [21] = Plasma concentration in P-gp transporter knockout FVB mouse at 15 mg/kg, iv after 8 hrs; assay type: ADME, organism-based; parameters: dose 15 mg/kg, route intravenous; summary of the method: as §1
# [22] = Drug uptake in wild type FVB mouse brain at 15 mg/kg, iv after 1 hr; assay type: ADME, organism-based; parameters: dose 15 mg/kg, route intravenous; conditions: read-out: Drug uptake; summary of the method: as §1
# [23] = Drug uptake in P-gp transporter knockout FVB mouse brain at 15 mg/kg, iv after 1 hr; assay type: ADME, organism-based; parameters: dose 15 mg/kg, route intravenous; conditions: read-out: Drug uptake; summary of the method: as §1
# [24] = Drug uptake in wild type FVB mouse brain at 15 mg/kg, iv after 3 hrs; assay type: ADME, organism-based; parameters: dose 15 mg/kg, route intravenous; conditions: read-out: Drug uptake; summary of the method: as §1
# [25] = Drug uptake in P-gp transporter knockout FVB mouse brain at 15 mg/kg, iv after 3 hrs; assay type: ADME, organism-based; parameters: dose 15 mg/kg, route intravenous; conditions: read-out: Drug uptake; summary of the method: as §1
# [26] = Drug uptake in wild type FVB mouse brain at 15 mg/kg, iv after 6 hrs; assay type: ADME, organism-based; parameters: dose 15 mg/kg, route intravenous; conditions: read-out: Drug uptake; summary of the method: as §1
# [27] = Drug uptake in P-gp transporter knockout FVB mouse brain at 15 mg/kg, iv after 6 hrs; assay type: ADME, organism-based; parameters: dose 15 mg/kg, route intravenous; conditions: read-out: Drug uptake; summary of the method: as §1
# [28] = Drug uptake in wild type FVB mouse brain at 15 mg/kg, iv after 8 hrs; assay type: ADME, organism-based; parameters: dose 15 mg/kg, route intravenous; conditions: read-out: Drug uptake; summary of the method: as §1
# [29] = Drug uptake in P-gp transporter knockout FVB mouse brain at 15 mg/kg, iv after 8 hrs; assay type: ADME, organism-based; parameters: dose 15 mg/kg, route intravenous; conditions: read-out: Drug uptake; summary of the method: as §1
# [30] = Ratio of drug level in brain to plasma in wild type FVB mouse after 1 hr; assay type: ADME, cell-free; conditions: read-out: BPR; summary of the method: as §1
# [31] = Ratio of drug level in brain to plasma in P-gp transporter knockout FVB mouse after 1 hr; assay type: ADME, cell-free; conditions: read-out: BPR; summary of the method: as §1
# [32] = Ratio of drug level in brain to plasma in wild type FVB mouse after 3 hrs; assay type: ADME, cell-free; conditions: read-out: BPR; summary of the method: as §1
# [33] = Ratio of drug level in brain to plasma in P-gp transporter knockout FVB mouse after 3 hrs; assay type: ADME, cell-free; conditions: read-out: BPR; summary of the method: as §1
# [34] = Ratio of drug level in brain to plasma in wild type FVB mouse after 6 hrs; assay type: ADME, cell-free; conditions: read-out: BPR; summary of the method: as §1
# [35] = Ratio of drug level in brain to plasma in P-gp transporter knockout FVB mouse after 6 hrs; assay type: ADME, cell-free; conditions: read-out: BPR; summary of the method: as §1
# [36] = Drug uptake in rat brain at 10 mg/kg, sc after 4 hrs; assay type: ADME, organism-based; parameters: dose 10 mg/kg, route subcutaneous; conditions: read-out: Drug uptake
# Summary of the method: (§5)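 Rat PK with subcutaneous dosing at 10 mg/kg. Brain and plasma concentrations determined 4 h after the dose.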
# [37] = Plasma concentration in rat at 10 mg/kg, sc after 4 hrs; assay type: ADME, organism-based; parameters: dose 10 mg/kg, route subcutaneous; summary of the method: as §5
# [38] = Ratio of drug level in brain to plasma in rat; assay type: ADME, cell-free; conditions: read-out: BPR; summary of the method: as §3
structure (smiles),measurement,setting,value
CN1CC(c2c[nH]c3cc(-n4ccc(OCc5ccccc5)cc4=O)ccc23)C1,Kp at 8 h,[1],0.28
same,Kp at 8 h,[2],2.66
same,IC50,[3],12000 nM
same,recovery,[4],72%
same,recovery,[5],71%
same,Ki,[6],11 nM
same,concentration at 4 h,[7],11 ng/g
same,concentration at 4 h,[8],48 ng/mL
same,Papp A→B at 2 h,[9],0.2 ×10⁻⁶ cm/s
same,Papp B→A at 2 h,[10],26.3 ×10⁻⁶ cm/s
same,efflux ratio at 2 h,[11],144
same,Papp,[12],4.9 ×10⁻⁶ cm/s
same,Papp,[13],16.4 ×10⁻⁶ cm/s
same,concentration at 1 h,[14],2280 ng/mL
same,concentration at 1 h,[15],3130 ng/mL
same,concentration at 3 h,[16],1450 ng/mL
same,concentration at 3 h,[17],1380 ng/mL
same,concentration at 6 h,[18],623 ng/mL
same,concentration at 6 h,[19],689 ng/mL
same,concentration at 8 h,[20],538 ng/mL
same,concentration at 8 h,[21],607 ng/mL
same,concentration at 1 h,[22],143 ng/g
same,concentration at 1 h,[23],878 ng/g
same,concentration at 3 h,[24],172 ng/g
same,concentration at 3 h,[25],1130 ng/g
same,concentration at 6 h,[26],148 ng/g
same,concentration at 6 h,[27],1580 ng/g
same,concentration at 8 h,[28],144 ng/g
same,concentration at 8 h,[29],1620 ng/g
same,Kp at 1 h,[30],0.06
same,Kp at 1 h,[31],0.28
same,Kp at 3 h,[32],0.12
same,Kp at 3 h,[33],0.82
same,Kp at 6 h,[34],0.24
same,Kp at 6 h,[35],2.3
CN1CC(c2c[nH]c3cc(-n4ccc(OCc5ccccc5F)cc4=O)ccc23)C1,Ki,[6],6.7 nM
same,concentration at 4 h,[7],22 ng/g
same,concentration at 4 h,[8],140 ng/mL
same,Papp A→B at 2 h,[9],0.2 ×10⁻⁶ cm/s
same,Papp B→A at 2 h,[10],25.3 ×10⁻⁶ cm/s
same,efflux ratio at 2 h,[11],150
CN1CC(c2c[nH]c3cc(-n4ccc(-c5ccc(Cl)cc5)cc4=O)ccc23)C1,Ki,[6],7.8 nM
same,concentration at 4 h,[7],100 ng/g
same,concentration at 4 h,[8],350 ng/mL
same,Papp A→B at 2 h,[9],0.9 ×10⁻⁶ cm/s
same,Papp B→A at 2 h,[10],53.7 ×10⁻⁶ cm/s
same,efflux ratio at 2 h,[11],60
CN1CC(c2cn(C)c3cc(-n4ccc(OCc5ccccc5)cc4=O)ccc23)C1,Ki,[6],11 nM
same,concentration at 4 h,[36],110 ng/g
same,concentration at 4 h,[37],4000 ng/mL
same,Kp,[38],0.03
COCCN1CC(c2c[nH]c3cc(-n4ccc(OCc5ccccc5)cc4=O)ccc23)C1,Ki,[6],5.2 nM
same,concentration at 4 h,[7],49 ng/g
same,concentration at 4 h,[8],310 ng/mL
same,Papp A→B at 2 h,[9],0.4 ×10⁻⁶ cm/s
same,Papp B→A at 2 h,[10],34.1 ×10⁻⁶ cm/s
same,efflux ratio at 2 h,[11],88
O=c1cc(OCc2ccccc2)ccn1-c1ccc2c(C3CN(CCF)C3)c[nH]c2c1,Ki,[6],4.3 nM
same,concentration at 4 h,[7],130 ng/g
same,concentration at 4 h,[8],620 ng/mL
same,Papp A→B at 2 h,[9],1.4 ×10⁻⁶ cm/s
same,Papp B→A at 2 h,[10],58.9 ×10⁻⁶ cm/s
same,efflux ratio at 2 h,[11],43
Cn1cc(C2CN(CCF)C2)c2ccc(-n3ccc(-c4ccc(F)cc4)cc3=O)cc21,Ki,[6],9 nM
same,concentration at 4 h,[7],810 ng/g
same,concentration at 4 h,[8],1000 ng/mL
same,Papp A→B at 2 h,[9],7.1 ×10⁻⁶ cm/s
same,Papp B→A at 2 h,[10],45.4 ×10⁻⁶ cm/s
same,efflux ratio at 2 h,[11],6.4
same,Kp,[38],0.8
O=c1cc(OCc2ccccc2)ccn1-c1ccc2c(c1)CCN2C1CNC1,Ki,[6],2.4 nM
same,concentration at 4 h,[7],27 ng/g
same,concentration at 4 h,[8],130 ng/mL
CN1CC(N2CCc3cc(-n4ccc(OCc5ccccc5)cc4=O)ccc32)C1,Ki,[6],2.5 nM
same,concentration at 4 h,[7],780 ng/g
same,concentration at 4 h,[8],500 ng/mL
same,Papp A→B at 2 h,[9],2.6 ×10⁻⁶ cm/s
same,Papp B→A at 2 h,[10],36.5 ×10⁻⁶ cm/s
same,efflux ratio at 2 h,[11],14
O=c1cc(OCc2ccccc2)ccn1-c1ccc2c(c1)CCN2C1CN(CCF)C1,Ki,[6],4.9 nM
same,concentration at 4 h,[7],520 ng/g
same,concentration at 4 h,[8],420 ng/mL
same,Papp A→B at 2 h,[9],17.7 ×10⁻⁶ cm/s
same,Papp B→A at 2 h,[10],38.2 ×10⁻⁶ cm/s
same,efflux ratio at 2 h,[11],2.2
CN1CC(N2CCc3cc(-n4ccc(-c5ccc(Cl)cc5)cc4=O)ccc32)C1,Ki,[6],4.9 nM
same,concentration at 4 h,[7],600 ng/g
same,concentration at 4 h,[8],190 ng/mL
same,Kp,[38],> 3
O=c1cc(-c2ccc(Cl)cc2)ccn1-c1ccc2c(c1)CCN2C1CN(CCF)C1,Ki,[6],6.5 nM
same,concentration at 4 h,[7],1100 ng/g
same,concentration at 4 h,[8],650 ng/mL
same,Papp A→B at 2 h,[9],28.9 ×10⁻⁶ cm/s
same,Papp B→A at 2 h,[10],30.1 ×10⁻⁶ cm/s
same,efflux ratio at 2 h,[11],1

# — ChEMBL document CHEMBL1828609, “Strategies to lower the Pgp efflux liability in a series of potent indole azetidine MCHR1 antagonists” (Bioorg Med Chem Lett, 2011)
